inhibition, inhibition of growth and Activity data for 2 molecules are collected here from ChEMBL document CHEMBL4715843, “NO-releasing STAT3 inhibitors suppress BRAF-mutant melanoma growth” (Eur J Med Chem, 2020).

The source made the active and inactive calls. No cut-off for these calls is given here.

For test [1], the target named is T1, Signal transducer and activator of transcription 3 (Homo sapiens, UniProt P40763). Put plainly: Inhibition of STAT3 phosphorylation at Y705 residues in human A-375 cells at 10 to 25 uM after 12 hrs by Western blotting analysis. In kind it is cell-based. The following applies: dose 10-25 µM. The essentials: (§1)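 Cells lysed in M-PER after 12 h drug exposure (overnight per text); 60 µg total protein run on 10% SDS-PAGE, transferred to PVDF, probed overnight at 4 °C with phospho-specific antibodies. Panel lines (U87-MG, MDA-MB-468, MIA PaCa-2, NCI-H157, A549) given 25 µM; A375 given 0, 5, 10, 25 µM. Actin and/or vinculin loading controls.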

For test [2], the target named is T1, Signal transducer and activator of transcription 3. Put plainly: Inhibition of STAT3 phosphorylation at S727 residues in human A549 cells at 25 uM after 12 hrs by Western blotting analysis. In kind it is cell-based. The procedure, abridged: as §1
In general terms: In western blotting, separated proteins are transferred to a membrane and probed.

Test [3] addresses Proto-oncogene tyrosine-protein kinase Src (Homo sapiens) (UniProt P12931). Put plainly: Inhibition of SRC phosphorylation in human MDA-MB-468 cells at 25 uM after 12 hrs by Western blotting analysis. In kind it is cell-based. The procedure, abridged: as §1
For another test, the system named is MCF7. Put plainly: Anticancer activity against human MCF7 cells assessed as cell growth inhibition at 10 uM measured after 48 hrs by SRB assay relative to control. The class given is functional. The following applies: read-out: GI. The procedure, abridged: (§2)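 NCI 60-cell-line screen. Cells in RPMI with 5% FBS were plated at 5,000–40,000 cells/well by doubling time and preincubated 24 h at 37 °C. Compound was added at a single 10 µM for 48 h, then cells were fixed with cold TCA (10% final) and stained with 0.4% SRB. Absorbance at 515 nm gave percent growth versus untreated control and time-zero cells.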
In general terms: In SRB staining, fixed cells bind dye roughly in proportion to their protein.

Test [4] has as its target Tyrosine-protein kinase JAK2 (Homo sapiens) (UniProt O60674). Briefly: Inhibition of JAK2 phosphorylation in human U-87 MG cells at 25 uM after 12 hrs by Western blotting analysis. In kind it is cell-based. The procedure, abridged:
as §1

Test [5] concerns the target Proto-oncogene tyrosine-protein kinase Src (Homo sapiens) (UniProt P12931). Briefly: Inhibition of SRC phosphorylation in human MIA PaCa-2 cells at 25 uM after 12 hrs by Western blotting analysis. The class given is cell-based. The procedure, abridged: as §1
Test [6] addresses T1, Signal transducer and activator of transcription 3. Put plainly: Inhibition of IL-6 induced STAT3 activation in human A-375 cells preincubated for overnight followed by IL-6 addition and measured after 30 mins by Western blot analysis. In kind it is cell-based. The procedure, abridged: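 A375 cells were held overnight in serum-free medium with inhibitor doses, then stimulated in full medium with 25 ng/mL IL-6 for 30 min. Lysates were immunoblotted for STAT3 pY705/pS727 and Cyclin D1.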

A further test has as its system NCI-H157. Briefly: Antiproliferative activity against human NCI-H157 cells measured after 48 hrs by MTS assay. In kind it is functional, cell-based. The procedure, abridged:
(§3)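 Cells were exposed to a dose range of inhibitor for 48 h, and viability was read by MTS assay in triplicate. GI50 was taken as the concentration giving 50% growth inhibition, averaged from three independent experiments. A375 was cultured in RPMI-1640 with Glutamax. A549 and NCI-H157 were kept in RPMI-1640, and MIA PaCa-2 and U87-MG in DMEM.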

The target in test [7] is T1, Signal transducer and activator of transcription 3. Briefly: Inhibition of STAT3 phosphorylation at S727 residues in human NCI-H157 cells at 25 uM after 12 hrs by Western blotting analysis. In kind it is cell-based. The essentials:
as §1

Test [8] has as its system 451Lu. Briefly: Antiproliferative activity against human 451Lu cells measured after 48 hrs by MTS assay. In kind it is functional, cell-based. On the technique in general: Formazan colour is commonly taken as a measure of viable cells.
Test [9] addresses T1, Signal transducer and activator of transcription 3. Put plainly: Inhibition of STAT3 phosphorylation at Y705 residues in human MDA-MB-468 cells at 25 uM after 12 hrs by Western blotting analysis. In kind it is cell-based. The essentials: as §1
The test system of test [10] is MEL1617. Briefly: Antiproliferative activity against human SB-590885-sensitive MEL1617 cells assessed as reduction in cell viability measured after 48 hrs by MTS assay. The class given is functional, cell-based. The essentials:
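Melanoma lines were grown in RPMI-1640 with Glutamax at 37 °C and 5% CO2. The resistant 451 Lu-R and MEL 1617-R sublines were maintained with 1 µM PLX4720. Cells were incubated with vehicle or inhibitor over a dose range, and viability was read by MTS assay in triplicate.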

The subject of test [11] is 451Lu. Put plainly: Induction of apoptosis in human SB-590885-sensitive 451Lu cells assessed as increase in cleaved PARP expression measured after 12 hrs by Western blot analysis. In kind it is functional. The essentials: (§4)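 Sensitive and resistant 451 Lu cells were exposed to a dose range for 12 h before lysis. PARP, cleaved PARP and caspase-7 were detected by western blot against a vinculin loading control; repeated twice.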

The subject of the next test is T47D. Put plainly: Anticancer activity against human T47D cells assessed as cell growth inhibition at 10 uM measured after 48 hrs by SRB assay relative to control. In kind it is functional. The following applies: read-out: GI. The procedure, abridged:
as §2

In the next test the test system is CCRF-CEM. Briefly: Anticancer activity against human CCRF-CEM cells assessed as cell growth inhibition at 10 uM measured after 48 hrs by SRB assay relative to control. Particulars: read-out: GI. In kind it is functional. The essentials:
as §2

The target in test [12] is T1, Signal transducer and activator of transcription 3. Briefly: Inhibition of STAT3 phosphorylation at Y705 residues in human NCI-H157 cells at 25 uM after 12 hrs by Western blotting analysis. In kind it is cell-based. The essentials:
as §1

In test [13] the test system is 451Lu. Put plainly: Induction of apoptosis in human SB-590885-resistant 451Lu cells assessed as increase in cleaved caspase-7 expression measured after 12 hrs by Western blot analysis. The class given is functional. The procedure, abridged:
as §4

A further test deals with UACC-62. Put plainly: Anticancer activity against human UACC-62 cells assessed as cell growth inhibition at 10 uM measured after 48 hrs by SRB assay relative to control. In kind it is functional. The following applies: read-out: GI. The procedure, abridged: as §2
The subject of the next test is MIA PaCa-2. Put plainly: Antiproliferative activity against human MIA PaCa-2 cells measured after 48 hrs by MTS assay. In kind it is functional, cell-based. The essentials: as §3
Test [14] has as its system 451Lu. Put plainly: Induction of apoptosis in human SB-590885-sensitive 451Lu cells assessed as increase in cleaved caspase-7 expression measured after 12 hrs by Western blot analysis. The class given is functional. The procedure, abridged: as §4
The subject of another test is A-375. Put plainly: Antiproliferative activity against human A-375 cells measured after 48 hrs by MTS assay. In kind it is functional, cell-based. The essentials: as §3
The target in test [15] is T1, Signal transducer and activator of transcription 3. Put plainly: Inhibition of STAT3 phosphorylation at S727 residues in human MIA PaCa-2 cells at 25 uM after 12 hrs by Western blotting analysis. The class given is cell-based. The procedure, abridged: as §1
The subject of test [16] is 451Lu. Put plainly: Induction of apoptosis in human SB-590885-resistant 451Lu cells assessed as increase in caspase-3/7 activation incubated for 45 to 60 hrs by IncuCyte Caspase-3/7 reagent based assay. In kind it is functional. The following applies: time 45-60 hrs. The procedure, abridged: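 451 Lu-R cells (2000/well) were allowed to adhere for 24 h, then treated with a dose range in full medium containing IncuCyte Caspase-3/7 reagent. Wells were imaged over time with a ×10 objective. Apoptotic cell counts were normalized to percent confluence at the final time point; SEM, n = 3–4.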

Test [17] deals with MEL1617. Briefly: Antiproliferative activity against human MEL1617 cells measured after 48 hrs by MTS assay. In kind it is functional, cell-based. The procedure, abridged:
as §3

In test [18] the target is T1, Signal transducer and activator of transcription 3. Put plainly: Inhibition of STAT3 phosphorylation at Y705 residues in human A549 cells at 25 uM after 12 hrs by Western blotting analysis. The class given is cell-based. The procedure, abridged:
as §1

A further test deals with A549. Briefly: Antiproliferative activity against human A549 cells measured after 48 hrs by MTS assay. The class given is functional, cell-based. The procedure, abridged: as §3

T1 sequence (P40763 whole entry): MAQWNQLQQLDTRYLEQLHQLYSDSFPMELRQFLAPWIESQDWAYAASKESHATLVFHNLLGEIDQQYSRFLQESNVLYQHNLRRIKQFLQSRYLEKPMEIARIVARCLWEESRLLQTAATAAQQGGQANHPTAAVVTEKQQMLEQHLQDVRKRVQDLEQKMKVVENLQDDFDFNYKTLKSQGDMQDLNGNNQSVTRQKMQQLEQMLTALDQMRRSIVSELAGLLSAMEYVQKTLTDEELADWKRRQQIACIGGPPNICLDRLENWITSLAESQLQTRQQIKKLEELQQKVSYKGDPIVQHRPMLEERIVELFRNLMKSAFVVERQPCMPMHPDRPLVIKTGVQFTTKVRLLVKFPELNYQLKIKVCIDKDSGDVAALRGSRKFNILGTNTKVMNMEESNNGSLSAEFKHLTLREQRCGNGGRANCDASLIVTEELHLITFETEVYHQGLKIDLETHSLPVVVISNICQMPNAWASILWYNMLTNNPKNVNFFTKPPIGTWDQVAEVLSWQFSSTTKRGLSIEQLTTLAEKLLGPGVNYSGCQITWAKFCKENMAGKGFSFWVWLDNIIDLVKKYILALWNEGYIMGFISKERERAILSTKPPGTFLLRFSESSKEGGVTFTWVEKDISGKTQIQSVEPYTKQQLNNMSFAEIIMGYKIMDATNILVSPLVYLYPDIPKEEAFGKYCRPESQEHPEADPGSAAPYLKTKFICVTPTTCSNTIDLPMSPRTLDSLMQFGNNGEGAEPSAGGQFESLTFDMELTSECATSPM
Chain of Proto-oncogene tyrosine-protein kinase Src (Homo sapiens) (P12931 2-536 limits assumed): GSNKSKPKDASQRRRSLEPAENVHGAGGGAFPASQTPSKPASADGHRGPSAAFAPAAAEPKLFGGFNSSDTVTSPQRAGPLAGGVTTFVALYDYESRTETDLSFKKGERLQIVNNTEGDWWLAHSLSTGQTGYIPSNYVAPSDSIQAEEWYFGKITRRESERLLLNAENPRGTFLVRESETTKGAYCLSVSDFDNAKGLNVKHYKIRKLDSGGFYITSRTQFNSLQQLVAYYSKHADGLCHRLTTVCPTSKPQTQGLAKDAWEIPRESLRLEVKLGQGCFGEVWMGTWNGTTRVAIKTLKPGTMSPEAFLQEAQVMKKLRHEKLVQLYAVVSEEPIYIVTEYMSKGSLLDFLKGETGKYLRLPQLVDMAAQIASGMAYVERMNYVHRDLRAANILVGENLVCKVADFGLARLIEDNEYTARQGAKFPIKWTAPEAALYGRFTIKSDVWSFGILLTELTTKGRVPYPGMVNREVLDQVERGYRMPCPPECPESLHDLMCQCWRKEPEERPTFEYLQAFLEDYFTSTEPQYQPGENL
Chain of Tyrosine-protein kinase JAK2 (Homo sapiens) (O60674 whole entry): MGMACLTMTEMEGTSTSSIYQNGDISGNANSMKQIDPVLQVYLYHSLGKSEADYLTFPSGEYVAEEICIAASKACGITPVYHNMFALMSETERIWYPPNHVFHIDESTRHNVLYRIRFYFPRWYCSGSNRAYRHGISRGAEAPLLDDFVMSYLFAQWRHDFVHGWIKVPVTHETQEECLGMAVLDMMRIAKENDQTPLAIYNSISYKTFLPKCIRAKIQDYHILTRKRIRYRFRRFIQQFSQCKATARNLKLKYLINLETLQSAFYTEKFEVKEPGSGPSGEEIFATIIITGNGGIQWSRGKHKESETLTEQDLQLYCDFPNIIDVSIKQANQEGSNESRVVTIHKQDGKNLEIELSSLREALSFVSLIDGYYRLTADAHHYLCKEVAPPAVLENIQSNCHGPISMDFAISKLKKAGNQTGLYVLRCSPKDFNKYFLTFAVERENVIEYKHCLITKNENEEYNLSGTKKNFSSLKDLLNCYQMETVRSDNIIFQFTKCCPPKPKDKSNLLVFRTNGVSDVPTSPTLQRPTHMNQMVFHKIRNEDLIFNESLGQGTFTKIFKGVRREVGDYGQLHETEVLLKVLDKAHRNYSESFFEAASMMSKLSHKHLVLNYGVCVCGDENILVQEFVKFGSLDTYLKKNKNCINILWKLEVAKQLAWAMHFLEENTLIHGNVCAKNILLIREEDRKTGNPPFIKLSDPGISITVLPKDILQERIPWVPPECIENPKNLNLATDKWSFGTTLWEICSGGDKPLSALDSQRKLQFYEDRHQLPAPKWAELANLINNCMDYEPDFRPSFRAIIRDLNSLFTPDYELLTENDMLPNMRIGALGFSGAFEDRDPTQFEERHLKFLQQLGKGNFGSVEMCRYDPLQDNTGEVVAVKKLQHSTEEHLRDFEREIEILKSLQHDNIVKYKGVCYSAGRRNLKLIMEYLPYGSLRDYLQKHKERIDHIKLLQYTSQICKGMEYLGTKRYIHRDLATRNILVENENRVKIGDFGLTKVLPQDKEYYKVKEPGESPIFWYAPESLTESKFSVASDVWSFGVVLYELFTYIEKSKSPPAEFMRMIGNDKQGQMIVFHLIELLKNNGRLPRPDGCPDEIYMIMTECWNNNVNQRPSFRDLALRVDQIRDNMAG

On to `C=CCn1c(SCC(=O)Nc2ccc(/C(C)=N\O)cc2)nnc1-c1cc(-c2ccc(Cl)cc2)nc2ccccc12`, for which the inhibition entry in [1] was “Active”.

On to `C=CCn1c(SCC(=O)Nc2ccc(/C(C)=N\O)cc2)nnc1-c1cc(-c2ccccc2)nc2ccccc12`, for which the inhibition result in test [2], in test [7], in [9], in test [12], in test [15] and in test [18] was “Active” throughout. In addition, the inhibition entry in test [3], in test [4] and in test [5] was “inactive” each time. Also, the inhibition of growth at 10 µM in the test with MCF7, with T47D, in the test with CCRF-CEM and with UACC-62 was 76% each time. The inhibition entry in [6] was “Dose-dependent effect”. Besides, the result in the test with NCI-H157, in the test with 451Lu [8], with MIA PaCa-2, with A-375, in the test on MEL1617 [17] and in the test on A549 was Active. Moreover, the Activity result in the test on MEL1617 [10], in the test on 451Lu [11], in the test on 451Lu [13], in the test with 451Lu [14] and with 451Lu [16] was “Dose-dependent effect” in each case.
